T cruzi growth-1 = T. cruzi intracellular proliferation inhibitors, primary screen, cell-based, beta-gal Tulahuen parasites, NIH3T3 host, luminescence; T. cruzi beta-gal in NIH3T3, GalScreen luminescence, 90 h; inhibition, % at 8.34 µM; actives 5.9% (n = 77,000); AID 624255, 2012;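 active means mean inhibition above about 93%, with at least 55% of replicates each passing it, limit read from the data, passing the limit was not always enough; inconclusive means only one of those two conditions holds; inactive means neither condition holds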
GASC1 inh = inhibitors of GASC-1 (KDM4C) histone demethylase, primary screen, biochemical, single concentration HTS; GST-KDM4C 2-372, H3K9me3 peptide, LANCE TR-FRET; inhibition, % at 12.5 µM; actives 0.15% (n = 96,000); Lysine-specific demethylase 4C (Homo sapiens), Q9H3R0; AID 720574, 2013;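 active means mean replicate inhibition above about 25%, with at least 55% of replicates also reaching it, limit read from the data, passing the limit was not always enough; inconclusive means only one of those two conditions met; inactive means neither condition met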
Target sequence (Q9H3R0 2-372 limits assumed): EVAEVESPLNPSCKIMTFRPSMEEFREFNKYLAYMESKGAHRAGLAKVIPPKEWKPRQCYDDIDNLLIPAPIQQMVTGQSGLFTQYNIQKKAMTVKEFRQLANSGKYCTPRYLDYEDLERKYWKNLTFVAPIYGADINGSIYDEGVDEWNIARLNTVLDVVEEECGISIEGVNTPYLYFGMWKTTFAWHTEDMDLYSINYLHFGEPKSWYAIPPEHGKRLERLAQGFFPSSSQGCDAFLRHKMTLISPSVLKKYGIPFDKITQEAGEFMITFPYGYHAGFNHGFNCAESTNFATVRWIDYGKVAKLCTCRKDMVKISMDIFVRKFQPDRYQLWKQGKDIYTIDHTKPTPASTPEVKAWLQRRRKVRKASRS
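Material: GST-tagged GASC-1 (JMJD2C) catalytic fragment, aa 2-372. Input: enzyme final amount 10 nM. Medium: HEPES buffer, pH 7.5, plus ascorbate. Reagent: H3K9me3 peptide substrate, Fe(II), 2-oxoglutarate. Doses: single dose. Times: reaction 30 min RT, detection step 1 h RT. Measured by: LANCE TR-FRET. Evaluation: Fall in 671/618 emission ratio as inhibition.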
IDH1 R132H inh = inhibitors of IDH1 R132H reductase, primary screen, biochemical, plate reader, single point; Isocitrate dehydrogenase [NADP] cytoplasmic (Homo sapiens), O75874; diaphorase/resazurin fluorescence, 60 min; inhibition, % at 10 µM; actives 0.18% (n = 70,000); in the data active means inhibition above about 34%; inconclusive means no clear call, values can overlap the other calls; inactive means below about 11%;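 further: 0% = DMSO and 100% = no enzyme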
Target sequence (O75874 whole entry R132H): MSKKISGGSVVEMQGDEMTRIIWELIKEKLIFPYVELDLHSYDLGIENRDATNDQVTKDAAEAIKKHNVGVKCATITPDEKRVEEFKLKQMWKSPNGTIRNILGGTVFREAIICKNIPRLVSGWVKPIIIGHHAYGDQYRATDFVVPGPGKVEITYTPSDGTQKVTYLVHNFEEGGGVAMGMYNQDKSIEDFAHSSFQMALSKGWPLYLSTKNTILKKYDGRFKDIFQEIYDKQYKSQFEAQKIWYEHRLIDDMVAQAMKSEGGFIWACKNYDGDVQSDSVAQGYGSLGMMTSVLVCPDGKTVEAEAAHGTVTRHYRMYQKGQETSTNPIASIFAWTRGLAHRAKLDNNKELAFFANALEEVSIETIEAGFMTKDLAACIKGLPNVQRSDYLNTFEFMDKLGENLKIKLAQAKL
Pf Dd2 growth = P. falciparum Dd2 growth inhibitors, primary screen, SYBR Green fluorescence, single dose replicates; 72 h; active compounds read low; actives 2.3% (n = 94,000); activity change, % at 10 µM; in the data active means activity change below about -80%; inconclusive means no clear call, values can overlap the other calls
T cruzi growth-2 = T. cruzi intracellular proliferation inhibitors, confirmation, cell-based, NIH3T3 host, beta-gal parasite, luminescence, cherry-pick. inhibition, % at 8.35 µM. shares compounds with T cruzi growth-1. T. cruzi beta-gal in NIH3T3, GalScreen luminescence, 90 h. actives 72% (n = 5,600);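 active means mean replicate inhibition above about 95% and at least 55% of replicates individually reaching it, limit read from the data; inconclusive means only one of the two criteria is met; inactive means neither criterion is met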
T cruzi growth-3 = inhibitors of intracellular T. cruzi replication, confirmation, NIH3T3 host cells, beta-gal parasites, cherry-pick, set 2; shares compounds with T cruzi growth-1; actives 21% (n = 5,600); inhibition, % at 2.09 µM; AID 651740, 2012; T. cruzi beta-gal in NIH3T3, GalScreen luminescence, 90 h;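 active means mean inhibition above about 95%, with at least 55% of replicates also reaching it, limit read from the data; inconclusive means meets just one of the two conditions; inactive means meets neither condition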;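 further: plate controls were neutral control median for no effect and positive control median for full effect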
NIH3T3 tox = cytotoxicity in mouse NIH/3T3 fibroblasts, confirmation, cytotoxicity control for T. cruzi proliferation inhibitor project, cell-based, cherry-pick, single point; shares compounds with T cruzi growth-1; NIH/3T3 viability, CellTiter-Glo ATP luminescence, 90 h; cytotoxicity (signal decrease), % at 8.35 µM; actives 14% (n = 5,600);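 active means mean signal decrease across replicates above about 35% based on untreated-well scatter, with enough replicates individually passing, limit read from the data; inconclusive means no rule stated though some were filed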;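 further: 0% = median of neutral control wells and 100% = median of positive control wells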
3T3 cytotox 2 = NIH/3T3 fibroblast cytotoxicity, confirmation, cytotoxicity control, cell-based, cherry-pick, single point, set 2 | shares compounds with T cruzi growth-1 | NIH/3T3 viability, CellTiter-Glo ATP luminescence, 90 h | inhibition, % at 24.9 µM | actives 56% (n = 5,600) | AID 651744, 2012;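 active means mean loss of cell viability signal at or above a set limit, and enough replicates individually reaching it; inconclusive means meets only the mean limit or only the replicate share; inactive means meets neither condition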;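 further: 0% = median of neutral control wells and 100% = median of positive control wells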
Starred values were filed as active, the others as inactive; ? = inconclusive; . = no result shown. Hits are enriched below; roughly 5.9% of the tested compounds scored in any of these assays.

SMILES | T cruzi growth-1 | GASC1 inh | IDH1 R132H inh | Pf Dd2 growth | T cruzi growth-2 | T cruzi growth-3 | NIH3T3 tox | 3T3 cytotox 2
COc1ccc(C#Cc2ccc([C@@H]3[C@H](CO)N4CCCCN(C(=O)Nc5ccc(F)cc5)C[C@@H]34)cc2)cc1 | 111.3* | -0.4 | . | -67.0 | 105.0* | 109.4* | 119.2* | 103.2*
COCC#Cc1cnc2c(c1)C(=O)N([C@H](C)CO)C[C@@H](C)[C@H](CN(C)C(=O)C1CC1)O2 | 97.2* | 0.3 | . | 12.3 | -13.7 | -7.7 | 21.9 | 12.4
Cc1cccc(S(=O)(=O)N2CCCCN3[C@H](C2)[C@@H](c2ccc(C#CC(C)C)cc2)[C@@H]3CO)c1 | ? | 0.4 | . | -33.9 | 101.4* | 112.4* | 46.6* | 98.4*
C[C@H]1CN([C@@H](C)CO)S(=O)(=O)c2ccc(C#Cc3ccccc3F)cc2O[C@@H]1CN(C)C(=O)Cc1cccnc1 | 81.0 | -2.7 | 0.1 | -58.9 | . | . | . | .
Cc1cc(C(F)(F)F)nn1CCCNC(=O)c1cccs1 | . | . | 0.3 | . | . | . | . | .
COc1ccc(OC)c(C(=O)CSc2nnc(-c3ccco3)n2C)c1 | . | . | -1.0 | . | . | . | . | .
Cc1ccc(NC(=O)CSc2nc3cc(Cl)ccc3s2)c(C)c1 | . | . | 0.0 | . | . | . | . | .
O=C(c1cccc(F)c1)N1CC[C@H]2[C@H](CO)Nc3ccc(-c4cccc(F)c4)cc3[C@H]21 | 25.6 | 0.2 | . | 4.9 | . | . | . | .
C[C@@H]1CN([C@H](C)CO)S(=O)(=O)c2ccc(C3=CCCC3)cc2O[C@@H]1CN(C)S(=O)(=O)c1ccc(F)cc1 | 121.8* | 10.9 | -2.0 | -22.9 | 109.6* | 40.3 | 19.6 | 32.5*
CN1C(=O)c2cc(NC(=O)Cc3cccs3)ccc2OC[C@@H]2O[C@H](CC(=O)N[C@H]3CCN(Cc4ccccc4)C3)CC[C@H]21 | -63.5 | -0.4 | . | . | . | . | . | .
CCc1sc(-c2ccc(Cl)cc2)nc1C(=O)OC | . | . | 1.5 | . | . | . | . | .
O=C(C[C@H]1CC[C@@H]2[C@H](COC[C@H](O)CN2S(=O)(=O)c2cccc(F)c2)O1)Nc1ccc(-c2ccccc2)cc1 | 101.2* | -0.1 | . | -27.1 | 97.8* | 88.1 | 43.9* | 103.8*
C[C@@H]1CN([C@@H](C)CO)C(=O)c2cc(C3=CCCCC3)cnc2O[C@H]1CN(C)C(=O)c1cccc(F)c1 | 57.2 | 3.3 | -0.9 | -5.6 | . | . | . | .
C[C@H](CO)N1C[C@H](C)[C@H](CN(C)Cc2ccc(-c3ccccc3)cc2)Oc2c(NC(=O)c3nc4ccccc4s3)cccc2C1=O | 63.8 | -4.3 | . | -47.4 | . | . | . | .
C[C@H](CO)N1C[C@H](C)[C@H](CN(C)C(=O)Nc2ccc(F)cc2)OCCCC[C@H](C)Oc2ccc(NC(=O)Nc3ccc(C(F)(F)F)cc3)cc2C1=O | 97.9* | 0.1 | 0.7 | 9.6 | 90.9 | 108.9* | 18.8 | 18.4
COc1ccc(CNC(=O)C2CCCCC2C(=O)O)cc1 (stereo not given) | . | . | 0.4 | . | . | . | . | .
CCCC#Cc1ccc2c(c1)O[C@@H](CN(C)C(=O)c1ccncc1)[C@H](C)CN([C@H](C)CO)S2(=O)=O | 82.2 | -1.5 | -0.3 | -23.2 | . | . | . | .
COc1ccccc1N(CC(=O)Nc1cccc([N+](=O)[O-])c1C)S(C)(=O)=O | . | . | -0.3 | . | . | . | . | .
Cc1cccc(CSc2nnc(NC(=O)c3oc4ccc(F)cc4c3C)s2)c1 | . | . | 0.4 | . | . | . | . | .
C[C@H]1CN([C@@H](C)CO)S(=O)(=O)c2ccc(C#CCN(C)C)cc2O[C@@H]1CN(C)C(=O)c1ccccc1F | 98.9* | 0.6 | -1.6 | -28.7 | 105.4* | 91.5 | 7.8 | 16.1
COc1ccc(NC(=O)Nc2ccc3c(c2)C(=O)N([C@H](C)CO)C[C@H](C)[C@H](CN(C)S(=O)(=O)c2cccs2)OCCCC[C@H](C)O3)cc1 | 102.8* | 0.1 | 1.9 | -26.5 | 107.3* | 38.1 | 6.0 | 29.8*
CN1c2ccc(Br)cc2[C@H]2[C@H](CCN2S(=O)(=O)c2cccc(F)c2)[C@H]1CO | ? | 0.5 | . | 30.5 | 97.1* | 55.3 | -11.3 | 27.2
CCCN(C)C[C@@H]1Oc2cc(C#CC(C)C)ccc2S(=O)(=O)N([C@@H](C)CO)C[C@H]1C | 102.0* | 0.5 | -0.7 | -47.8 | 111.0* | 90.9 | 9.7 | 104.5*
O=C(Nc1ccccc1C(=O)O)c1ccc(Br)c(S(=O)(=O)N2CCOCC2)c1 | . | . | 0.2 | . | . | . | . | .
C[C@@H]1CCCCO[C@@H](CN(C)S(=O)(=O)c2ccccc2)[C@H](C)CN([C@H](C)CO)C(=O)c2cc(NS(=O)(=O)c3ccc(Cl)cc3)ccc2O1 | 109.5* | -3.5 | . | -59.9 | 101.4* | ? | -8.9 | 11.4
COc1ccc(NC(=O)Nc2ccc3c(c2)C(=O)N([C@H](C)CO)C[C@@H](C)[C@H](CN(C)S(=O)(=O)c2cccs2)OCCCC[C@@H](C)O3)cc1 | 108.3* | -2.2 | . | -77.7 | 108.4* | 22.2 | 1.0 | -1.8
O=C(O)CCCCCCC(=O)N/N=C/c1cccnc1 | . | . | 0.1 | . | . | . | . | .
C[C@H]1CN([C@@H](C)CO)S(=O)(=O)c2ccc(C#CC(C)(C)O)cc2O[C@@H]1CN(C)C(=O)C1CC1 | 60.3 | 1.2 | -4.4 | -1.5 | . | . | . | .
C[C@@H]1CCCCO[C@@H](CN(C)CC2CCCCC2)[C@@H](C)CN([C@@H](C)CO)C(=O)c2cc(NS(C)(=O)=O)ccc2O1 | 104.3* | -0.2 | 3.1 | -20.3 | 58.6 | -2.7 | 0.5 | -18.6
C[C@H](CO)N1C[C@H](C)[C@@H](CN(C)Cc2ccc(Oc3ccccc3)cc2)Oc2ccc(N(C)C)cc2CC1=O | 116.1* | 0.8 | -0.1 | -22.9 | 114.2* | 81.7 | 15.2 | 106.4*
